Data: paper PMC8830364 (Bioorganic & medicinal chemistry letters, 2021)

Tests used:
[1] = Chemical stability in human plasma; format: in vitro ADME; settings: pooled human plasma, 37 °C; for Stability in human plasma (in words): 2.5 μM, 0, 30, 60, 120 min; for Half time in human plasma: 2.5 μM, 0-120 min
Procedure, shortened: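 Test compound at 2.5 μM (below its K_M) incubated in pooled plasma from healthy volunteers at 37 °C, in triplicate, sampled at 0, 30, 60 and 120 min. Remaining analyte was quantified by LC-MS/MS in MRM mode. Degradation was treated as first-order: the slope of ln(concentration) versus time gave the rate constant k, from which t1/2 was calculated.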

[2] = target: T1, Human neutrophil elastase (HNE) (Homo sapiens, UniProt P08246); assay: HNE inhibitory activity; format: biochemical; settings: for HNE inhibitory activity (in words): as described
T1 sequence (P08246 30-267): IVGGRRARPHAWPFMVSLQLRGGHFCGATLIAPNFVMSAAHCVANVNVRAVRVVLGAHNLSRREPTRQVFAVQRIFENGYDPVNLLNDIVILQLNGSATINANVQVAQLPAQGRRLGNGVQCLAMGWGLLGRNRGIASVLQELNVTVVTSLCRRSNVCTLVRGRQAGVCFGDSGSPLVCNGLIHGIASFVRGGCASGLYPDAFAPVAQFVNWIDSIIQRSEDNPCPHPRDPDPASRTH

[3] = Stability in aqueous buffer; format: physicochemical; settings: for half-life: Half-life (t1/2) for the spontaneous hydrolysis

| Ki [2] | HNE inhibitory activity (in words) [2] | Structure (SMILES) | other results |
| --- | --- | --- | --- |
| > 50 µM |  | O=C(C1CC1)N(C(=O)C1CC1)C1CCCc2c1cnn2-c1ccccc1 (stereo not drawn) [Compound 14a] |  |
| > 50 µM |  | O=C(NC1CCCc2c1cnn2-c1ccccc1)C1CC1 (stereo not drawn) [Compound 14b] |  |
| > 50 µM |  | Cc1cccc(C(=O)NC2CCCc3c2cnn3-c2ccccc2)c1 (stereo not drawn) [Compound 14c] |  |

The remaining lines, values behind:

| Structure (SMILES) | Ki [2] | HNE inhibitory activity (in words) [2] | other results |
| --- | --- | --- | --- |
| Cc1cccc(C(=O)n2cc3c(n2)CCCC3=O)c1 [Compound 6a] |  |  | Stability in human plasma (in words) [1]: rapid degradation rate; Half time in human plasma [1]: ~6 min |
| O=C1CCCc2nn(-c3cccc(C(F)(F)F)c3)cc21 [Compound 6c] | > 50 µM | complete inactivity |  |
| O=C1CCCc2nn(Cc3cccc(C(F)(F)F)c3)cc21 [Compound 6d] | > 50 µM | complete inactivity | Stability in human plasma (in words) [1]: maintained their spiked concentration for all of the incubation times |
| O=C1CCCc2nn(Cc3ccccc3)cc21 [Compound 6e] | > 50 µM | complete inactivity |  |
| CC(C)(C)OC(=O)N1CCN(C(=O)Cn2cc3c(n2)CCCC3=O)CC1 [Compound 6g] | > 50 µM |  |  |
| O=C1CCCc2nn(CC(=O)N3CCNCC3)cc21 [Compound 6h] | > 50 µM |  |  |
| Cc1cccc(C(=O)n2ncc3c2CCCC3=O)c1 [Compound 7a] |  |  | Stability in human plasma (in words) [1]: rapid degradation rate; Half time in human plasma [1]: ~6 min |
| O=C1CCCc2c1cnn2-c1cccc(C(F)(F)F)c1 [Compound 7c] | > 50 µM | complete inactivity |  |
| O=C1CCCc2c1cnn2Cc1cccc(C(F)(F)F)c1 [Compound 7d] | > 50 µM | complete inactivity | Stability in human plasma (in words) [1]: maintained their spiked concentration for all of the incubation times |
| O=C1CCCc2c1cnn2Cc1ccccc1 [Compound 7e] | > 50 µM | complete inactivity |  |
| CC(C)(C)OC(=O)N1CCN(C(=O)Cn2ncc3c2CCCC3=O)CC1 [Compound 7g] | > 50 µM |  |  |
| O=C(C1CC1)n1cc2c(n1)CCC(Br)(Br)C2=O [Compound 9b, 5,5-dibromo-2-(cyclopropanecarbonyl)-2,5,6,7-tetrahydro-4H-indazol-4-one] |  |  | half-life [3]: 235 ± 18.2 min |
| CC(C)(C)OC(=O)n1cc2c(n1)CCC(Br)C2=O (stereo not drawn) [Compound 9e] | > 50 µM | low active or devoid of HNE inhibitory activity |  |
| O=C1c2cn(CC(=O)N3CCN(c4ccccc4)CC3)nc2CCC1Br (stereo not drawn) [Compound 9f] | > 50 µM | low active or devoid of HNE inhibitory activity |  |
| O=C1c2cnn(C(=O)C3CC3)c2CCC1Br (stereo not drawn) [Compound 10a] |  |  | Half-life (t1/2) for the spontaneous hydrolysis [3]: 38.7 ± 4.1 min; half-life [3]: 53.9 min |
| O=C1c2cnn(CC(=O)N3CCN(c4ccccc4)CC3)c2CCC1Br (stereo not drawn) [Compound 10d] | > 50 µM | low active or devoid of HNE inhibitory activity |  |
